Bioassay records from PubChem BioAssay.
KDM4C inh – inhibitors of GASC-1 (KDM4C) histone demethylase, primary screen, biochemical, single concentration HTS; AID 720574, 2013; GST-KDM4C 2-372, H3K9me3 peptide, LANCE TR-FRET; actives 0.15% (n = 96,000); inhibition, % at 12.5 µM;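 active = mean replicate inhibition above about 25%, with at least 55% of replicates also reaching it, limit read from the data, passing the limit was not always enough; inconclusive = only one of those two conditions met; inactive = neither condition met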
Target sequence (Q9H3R0 2-372 limits assumed): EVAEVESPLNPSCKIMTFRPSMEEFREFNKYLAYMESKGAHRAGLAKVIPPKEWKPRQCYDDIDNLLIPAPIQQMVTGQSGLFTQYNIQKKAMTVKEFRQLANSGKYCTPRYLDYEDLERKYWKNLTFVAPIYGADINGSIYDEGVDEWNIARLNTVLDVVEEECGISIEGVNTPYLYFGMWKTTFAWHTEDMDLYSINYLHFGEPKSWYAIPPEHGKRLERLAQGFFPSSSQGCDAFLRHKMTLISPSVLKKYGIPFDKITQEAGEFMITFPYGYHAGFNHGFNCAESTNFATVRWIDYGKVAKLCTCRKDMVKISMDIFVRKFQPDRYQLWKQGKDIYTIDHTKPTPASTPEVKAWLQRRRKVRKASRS
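Test system – GST-tagged GASC-1 (JMJD2C) catalytic fragment, aa 2-372 · Medium – HEPES buffer, pH 7.5, plus ascorbate · Reagent – H3K9me3 peptide with Fe(II)/2OG · Compound – one test concentration per compound · Timing – 30 min reaction, 60 min detection, RT · Technique – TR-FRET with Eu antibody and ULight streptavidin, EDTA stop · Read-out basis – inhibition from TR-FRET ratio decrease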
IDH1 R132H inh – inhibitors of IDH1 R132H reductase, primary screen, biochemical, plate reader, single point; diaphorase/resazurin fluorescence, 60 min; inhibition, % at 10 µM; actives 0.18% (n = 70,000); AID 624101, 2012; in the data active = inhibition above about 34%; inconclusive = no clear call, values can overlap the other calls; inactive = below about 11%
T cruzi growth-1 – T. cruzi intracellular proliferation inhibitors, primary screen, cell-based, beta-gal Tulahuen parasites, NIH3T3 host, luminescence; T. cruzi beta-gal in NIH3T3, GalScreen luminescence, 90 h; inhibition, % at 8.34 µM; actives 5.9% (n = 77,000);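 active = mean inhibition above about 93%, with at least 55% of replicates each passing it, limit read from the data, passing the limit was not always enough; inconclusive = only one of those two conditions holds; inactive = neither condition holds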
T cruzi growth-2 – T. cruzi intracellular proliferation inhibitors, confirmation, cell-based, NIH3T3 host, beta-gal parasite, luminescence, cherry-pick. shares compounds with T cruzi growth-1. T. cruzi beta-gal in NIH3T3, GalScreen luminescence, 90 h. inhibition, % at 8.35 µM. actives 72% (n = 5,600). AID 651739, 2012;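 active = mean replicate inhibition above about 95% and at least 55% of replicates individually reaching it, limit read from the data; inconclusive = only one of the two criteria is met; inactive = neither criterion is met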
T cruzi growth-3 – inhibitors of intracellular T. cruzi replication, confirmation, NIH3T3 host cells, beta-gal parasites, cherry-pick, set 2. shares compounds with T cruzi growth-1. T. cruzi beta-gal in NIH3T3, GalScreen luminescence, 90 h. inhibition, % at 2.09 µM. actives 21% (n = 5,600);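 active = mean inhibition above about 95%, with at least 55% of replicates also reaching it, limit read from the data; inconclusive = meets just one of the two conditions; inactive = meets neither condition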
NIH3T3 tox – cytotoxicity in mouse NIH/3T3 fibroblasts, confirmation, cytotoxicity control for T. cruzi proliferation inhibitor project, cell-based, cherry-pick, single point | shares compounds with T cruzi growth-1 | NIH/3T3 viability, CellTiter-Glo ATP luminescence, 90 h | cytotoxicity (signal decrease), % at 8.35 µM | actives 14% (n = 5,600);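 active = mean signal decrease across replicates above about 35% based on untreated-well scatter, with enough replicates individually passing, limit read from the data; inconclusive = no rule stated though some were filed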
3T3 cytotox 2 – NIH/3T3 fibroblast cytotoxicity, confirmation, cytotoxicity control, cell-based, cherry-pick, single point, set 2; shares compounds with T cruzi growth-1; NIH/3T3 viability, CellTiter-Glo ATP luminescence, 90 h; inhibition, % at 24.9 µM; actives 56% (n = 5,600); AID 651744, 2012;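 active = mean loss of cell viability signal at or above a set limit, and enough replicates individually reaching it; inconclusive = meets only the mean limit or only the replicate share; inactive = meets neither condition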
Hits are given with their value. Shown is part of a subset that was picked to be rich in hits.

What do the screens show for `C[C@@H]1CN([C@H](C)CO)C(=O)c2cc(NC(=O)Nc3ccccc3)ccc2O[C@@H](C)CCCCO[C@@H]1CN(C)S(=O)(=O)c1ccccc1`?
KDM4C inh: inactive; IDH1 R132H inh: inactive; T cruzi growth-1: inactive

Results for CN1[C@@H]2c3ccc(-c4ccc(F)cc4)c(=O)n3C[C@@H]2[C@@H](CO)[C@@H]1C(=O)Nc1ccccc1 ?
KDM4C inh: inactive; T cruzi growth-1: active; T cruzi growth-2: inactive; T cruzi growth-3: inactive; NIH3T3 tox: inactive; 3T3 cytotox 2: inactive

What do the screens show for `COc1ccccc1NC(=O)CSc1nc2ccc(NC(=O)c3ccccc3OC)cc2s1`?
IDH1 R132H inh: inactive

What do the screens show for `C[C@H]1CCCCO[C@H](CN(C)C(=O)C2CCCCC2)[C@@H](C)CN([C@@H](C)CO)C(=O)c2cc(NS(=O)(=O)c3ccc(Cl)cc3)ccc2O1`?
KDM4C inh: inactive; T cruzi growth-1: inconclusive; T cruzi growth-2: 104; T cruzi growth-3: inactive; NIH3T3 tox: inactive; 3T3 cytotox 2: 99

How did C[C@@H]1CCCCO[C@@H](CN(C)Cc2ccc(C(F)(F)F)cc2)[C@H](C)CN([C@H](C)CO)C(=O)c2cc(NS(=O)(=O)c3ccc(Cl)cc3)ccc2O1 do in these assays?
KDM4C inh: inactive; IDH1 R132H inh: inactive; T cruzi growth-1: inactive

Results for CN1C(=O)c2cc(NC(=O)c3ccc(F)c(F)c3)ccc2OC[C@H]2O[C@@H](CC(=O)N[C@H]3CCN(Cc4ccccc4)C3)CC[C@H]21 ?
KDM4C inh: inactive; T cruzi growth-1: 103; T cruzi growth-2: inactive; T cruzi growth-3: inactive; NIH3T3 tox: inactive; 3T3 cytotox 2: inconclusive

What do the screens show for `O=C(c1cccc(F)c1)N1CCCCN2[C@H](C1)[C@@H](c1ccc(-c3ccc(F)cc3)cc1)[C@@H]2CO`?
T cruzi growth-1: inactive

Results for CS(=O)(=O)N(CC(=O)Nc1ccc(C(F)(F)F)cc1)c1ccc(Oc2ccccc2)cc1 ?
IDH1 R132H inh: inactive

Results for CN1C(=O)c2cc(NC(=O)c3ccc(F)c(F)c3)ccc2OC[C@@H]2O[C@@H](CC(=O)N[C@H]3CCN(Cc4ccccc4)C3)CC[C@@H]21 ?
KDM4C inh: inactive; T cruzi growth-1: 101; T cruzi growth-2: 106; T cruzi growth-3: inactive; NIH3T3 tox: inactive; 3T3 cytotox 2: inactive

What do the screens show for `CO[C@H](CN(C)C(=O)Nc1ccc(C(F)(F)F)cc1)[C@@H](C)CN(Cc1ccccc1Cl)[C@H](C)CO`?
KDM4C inh: inactive; IDH1 R132H inh: inactive; T cruzi growth-1: 97.7; T cruzi growth-2: 103.4; T cruzi growth-3: inactive; NIH3T3 tox: 45.1; 3T3 cytotox 2: 103.1

Results for CCOC(=O)c1c(-c2ccc(OC)cc2)csc1NC(=O)c1ccccc1[N+](=O)[O-] ?
IDH1 R132H inh: inactive

How did N#Cc1cccc(-c2ccc3c(c2)[C@@H]2[C@@H](CCN2C(=O)c2ccc4c(c2)OCO4)[C@@H](CO)N3)c1 do in these assays?
KDM4C inh: inactive; T cruzi growth-1: inactive

How did Cc1ccc(Nc2nc(N)nc(CN3CCN(C(c4ccccc4)c4ccccc4)CC3)n2)cc1 do in these assays?
IDH1 R132H inh: inactive

What do the screens show for `C[C@@H]1CCCCO[C@H](CN(C)C(=O)Cc2ccccc2)[C@@H](C)CN([C@@H](C)CO)C(=O)c2cc(NC(=O)Nc3ccc4c(c3)OCO4)ccc2O1`?
KDM4C inh: inactive; T cruzi growth-1: inconclusive; T cruzi growth-2: 108.8; T cruzi growth-3: inactive; NIH3T3 tox: inactive; 3T3 cytotox 2: inactive

How did O=C(CSc1nc2ccccc2c(=O)n1-c1ccc(Cl)cc1)Nc1ccc(Cl)c(Cl)c1 do in these assays?
IDH1 R132H inh: inactive

How did C[C@@H]1CN([C@H](C)CO)S(=O)(=O)c2ccc(-c3ccccc3)cc2O[C@@H]1CN(C)Cc1ccccc1 do in these assays?
KDM4C inh: inactive; IDH1 R132H inh: inactive; T cruzi growth-1: inactive

What do the screens show for `CN(C)C(=O)[C@@H]1[C@@H](CO)[C@@H]2Cn3c(cccc3=O)[C@H]1N2C(=O)c1ccccc1`?
KDM4C inh: inactive; T cruzi growth-1: inactive

Results for CC(Sc1nc(N)cc(N)n1)C(=O)Nc1cccc(Cl)c1 (stereo unspecified) ?
IDH1 R132H inh: inactive

Results for N#C[C@H]1N[C@@H](CO)[C@H]1c1ccc(C#Cc2ccccc2F)cc1 ?
KDM4C inh: inactive; T cruzi growth-1: 100; T cruzi growth-2: 103; T cruzi growth-3: 109; NIH3T3 tox: inactive; 3T3 cytotox 2: inactive

How did C[C@@H]1CN([C@@H](C)CO)C(=O)c2cc(NC(=O)c3ccncc3)ccc2O[C@@H](C)CCCCO[C@@H]1CN(C)C(=O)c1ccccc1 do in these assays?
KDM4C inh: inactive; IDH1 R132H inh: inactive; T cruzi growth-1: inactive

Results for O=C(O)CNC(=O)c1ccc(S(=O)(=O)N2CCCC2)cc1 ?
IDH1 R132H inh: inactive

Results for O=C(NCc1ccco1)c1cncc(Br)c1 ?
IDH1 R132H inh: inactive

Results for COC(=O)CC1C(=O)NCCN1C(=S)Nc1cccc(OC)c1 (stereo unspecified) ?
IDH1 R132H inh: inactive

What do the screens show for `Cc1ccc(-c2ccc3c(c2)O[C@@H](CN(C)Cc2ccncc2)[C@H](C)CN([C@H](C)CO)S3(=O)=O)cc1`?
KDM4C inh: inactive; IDH1 R132H inh: inactive; T cruzi growth-1: 123; T cruzi growth-2: inactive; T cruzi growth-3: 100; NIH3T3 tox: 98; 3T3 cytotox 2: 106

How did C[C@@H]1CN([C@@H](C)CO)S(=O)(=O)c2ccc(-c3ccncc3)cc2O[C@H]1CN(C)Cc1ccccn1 do in these assays?
KDM4C inh: inactive; IDH1 R132H inh: inactive; T cruzi growth-1: 114.1; T cruzi growth-2: 105.3; T cruzi growth-3: 102.7; NIH3T3 tox: inactive; 3T3 cytotox 2: 36.0
